Consider 6 compounds from ChEMBL document CHEMBL1155581, “A-Type proanthocyanidin trimers from cranberry that inhibit adherence of uropathogenic P-fimbriated Escherichia coli” (J Nat Prod, 2000).

Active and inactive are the calls of the source. The rule behind the calls is not given here.

Common to all, as to type: functional, organism-based
Assay [1] relates to Escherichia coli. Description: Antiadherent activity against P-fimbriated Escherichia coli in human erythrocyte assessed as suppression of agglutination using latex beads coated with P receptor analogue at 0.3 mg/ml. The essentials:
(§1)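 Uropathogenic P-fimbriated E. coli from patient urine, grown in tryptose broth 16 h at 37 °C, then overnight on CFA plates. Washed cells at 5 × 10^8/mL in PBS pH 7.0. Compounds in PBS neutralized with 1 N NaOH, 2-fold serial dilutions, 30 µL with 10 µL bacteria for 10 min at RT with shaking. 3% A1 Rh+ human RBCs or P-receptor-coated latex beads added separately, 20 min RT. Agglutination suppression scored microscopically (+/−).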

Assay [2] concerns Escherichia coli. Description: Antiadherent activity against P-fimbriated Escherichia coli in human erythrocyte assessed as suppression of agglutination using latex beads coated with P receptor analogue at 2.4 mg/ml. In short, it runs like this: as §1
The subject of assay [3] is Escherichia coli. Nature of the assay: Antiadherent activity against P-fimbriated Escherichia coli in human erythrocyte assessed as suppression of agglutination using latex beads coated with P receptor analogue at 1.2 mg/ml. The essentials:
as §1

For assay [4], the system named is Escherichia coli. Description: Antiadherent activity against P-fimbriated Escherichia coli in human erythrocyte assessed as suppression of agglutination using latex beads coated with P receptor analogue at 0.15 mg/ml. The essentials:
as §1

The test system of assay [5] is Escherichia coli. Nature of the assay: Antiadherent activity against P-fimbriated Escherichia coli in human erythrocyte assessed as suppression of agglutination using latex beads coated with P receptor analogue at 0.6 mg/ml. In short, it runs like this: as §1

For the compound `Oc1cc(O)c2c(c1)O[C@H](c1ccc(O)c(O)c1)[C@H](O)[C@H]2c1c(O)cc2c(c1O)[C@@H]1c3c(cc(O)c4c3O[C@H](c3ccc(O)c(O)c3)[C@H](O)C4)O[C@](c3ccc(O)c(O)c3)(O2)[C@@H]1O`, the outcome in the assay on Escherichia coli [1], in the assay on Escherichia coli [2], in the assay with Escherichia coli [3] and in the assay on Escherichia coli [5] was Active. Also, the outcome with Escherichia coli [4] was inactive.
For `Oc1cc(O)c2c(c1)O[C@H](c1ccc(O)c(O)c1)[C@H](O)[C@H]2c1c(O)cc(O)c2c1O[C@@]1(c3ccc(O)c(O)c3)Oc3cc(O)c4c(c3[C@@H]2[C@H]1O)O[C@H](c1ccc(O)c(O)c1)[C@H](O)C4`, the result in the assay on Escherichia coli [1] and in the assay on Escherichia coli [4] was inactive. The result in the assay on Escherichia coli [2], with Escherichia coli [3] and in the assay on Escherichia coli [5] was Active.
For `Oc1cc(O)c2c(c1)O[C@@]1(c3ccc(O)c(O)c3)Oc3cc(O)c4c(c3[C@@H]2[C@H]1O)O[C@H](c1ccc(O)c(O)c1)[C@H](O)C4`, the outcome in the assay on Escherichia coli [1], in the assay on Escherichia coli [3], in the assay on Escherichia coli [4] and with Escherichia coli [5] was inactive. For the same compound, the outcome in the assay with Escherichia coli [2] was Active.
`Oc1cc(O)c2c(c1)O[C@H](c1ccc(O)c(O)c1)[C@H](O)C2`: the result in the assay with Escherichia coli [1], in the assay on Escherichia coli [2], with Escherichia coli [3], with Escherichia coli [4] and with Escherichia coli [5] was inactive.
As to `Oc1cc(O)c2c(c1)O[C@@]1(c3ccc(O)c(O)c3)Oc3cc(O)c4c(c3[C@@H]2[C@H]1O)O[C@H](c1ccc(O)c(O)c1)[C@H](O)[C@H]4c1c(O)cc(O)c2c1O[C@H](c1ccc(O)c(O)c1)[C@H](O)C2` [CINNAMTANNIN B1], the result in the assay with Escherichia coli [1], in the assay with Escherichia coli [2], in the assay on Escherichia coli [3] and with Escherichia coli [5] was Active. Moreover, the Activity entry in the assay with Escherichia coli [4] is “Not Active”.
Consider `Oc1cc(O)c2c(c1)O[C@H](c1ccc(O)c(O)c1)[C@H](O)[C@H]2c1c(O)cc(O)c2c1O[C@H](c1ccc(O)c(O)c1)[C@H](O)C2`, for which the result with Escherichia coli [1], in the assay with Escherichia coli [2], in the assay on Escherichia coli [3], with Escherichia coli [4] and with Escherichia coli [5] was inactive.
